In paper PMC3328401 (Journal of Medicinal Chemistry, 2012):

Experiments:
OVCAR-3 cells = assay: Subcellular distribution of 125I-labeled reagents; format: cell-based, human; settings: for ^125I in cytoplasm, 24 hours / ^125I in nucleus, 24 hours: 1 h incubation then 24 h in fresh nonradioactive medium; for ^125I in cytoplasm, 1 hour / ^125I in nucleus, 1 hour: 1 h incubation, 55.5 kBq/mL
Outline: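 OVCAR-3 cells were kept in RPMI-1640 with insulin, 2 mM L-glutamine and 20% FBS and expanded as intraperitoneal xenografts in athymic nude mice. Cells in six T150 flasks attached overnight, then were exposed 1 h to ¹²⁵I compound (55.5 kBq/mL). Three flasks were processed immediately and three after 24 h in fresh medium. Cells were trypsinized, counted, fractionated into nuclear/cytoplasmic compartments and gamma-counted.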

[1] = Chemical hydrolysis of cycloSal phosphate triesters in phosphate buffer; format: physicochemical; settings: phosphate buffer 50 mM, pH 7.3, 37°C, ~15% acetonitrile
[2] = Solubility in aqueous media; settings: aqueous media / water
[3] = test system: LS 174T and OVCAR-3 cancer cell lines; assay: Uptake kinetics, cell-associated activity after 3 h; format: cell-based, human; settings: after 3 h incubation
Outline: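 Cells were plated at 2×10⁵/well in 6-well plates in 3 mL growth medium: OVCAR-3 in RPMI-1640 with 20% FBS, LS 174T in EMEM with 10% FBS. After 24 h, radiolabeled compound (~13.6–46.9 kBq/mL) was added at staggered times, up to 360 min, in triplicate. Medium was gamma-counted for radioactive concentration. Cells were washed twice with ice-cold PBS, trypsinized and gamma-counted for cell-associated activity.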

SMILES	^125I in cytoplasm, 24 hours (OVCAR-3 cells)	^125I in nucleus, 24 hours (OVCAR-3 cells)	^125I in cytoplasm, 1 hour (OVCAR-3 cells)	^125I in nucleus, 1 hour (OVCAR-3 cells)	k (rate of hydrolysis) [1]	further results
O=c1[nH]c(=O)n([C@H]2C[C@H](O)[C@@H](COP3(=O)OCc4ccccc4O3)O2)cc1[125I] (stereo partly drawn) [6b, 5-[^125I]-Iodo-5′-O-cycloSaligenyl-2′-deoxyuridine Monophosphate]	7.3 (1.0) cpm/10^3 cells (std dev)	39.4 (5.8) cpm/10^3 cells (std dev)	20.2 (3.2) cpm/10^3 cells (std dev)	5.7 (1.6) cpm/10^3 cells (std dev)		
O=c1[nH]c(=O)n([C@H]2C[C@H](OP3(=O)OCc4ccccc4O3)[C@@H](CO)O2)cc1I (stereo partly drawn) [12-fast, 5-Iodo-3′-O-cycloSaligenyl-2′-deoxyuridine Monophosphate]					0.00205 min⁻¹	
CC(C)(C)c1cc(C(C)(C)C)c2c(c1F)COP(=O)(OC[C@H]1O[C@@H](n3cc([125I])c(=O)[nH]c3=O)C[C@@H]1F)O2 (stereo partly drawn) [24b-fast, 5-[^125I]-Iodo-5′-O-[cyclo-3,5-Di-(tert-butyl)-6-fluoroSaligenyl]-3′-fluoro-2′,3′-dideoxyuridine]					0.000301 min⁻¹	
O=c1[nH]c(=O)n([C@H]2C[C@H](OP3(=O)OCc4ccccc4O3)[C@@H](CO)O2)cc1[125I] (stereo partly drawn) [12b, 5-[^125I]-Iodo-3′-O-cycloSaligenyl-2′-deoxyuridine Monophosphate]	2.7 (0.3) cpm/10^3 cells (std dev)	30.2 (5.3) cpm/10^3 cells (std dev)	7.2 (0.7) cpm/10^3 cells (std dev)	2.1 (0.2) cpm/10^3 cells (std dev)		
CC(C)(C)c1cc(C(C)(C)C)c2c(c1F)COP(=O)(OC[C@H]1O[C@@H](n3cc(I)c(=O)[nH]c3=O)C[C@@H]1F)O2 (stereo partly drawn) [24-slow, 5-Iodo-5′-O-[cyclo-3,5-Di-(tert-butyl)-6-fluoroSaligenyl]-3′-fluoro-2′,3′-dideoxyuridine Monophosphate]					0.000222 min⁻¹	
CC(C)(C)c1cc(C(C)(C)C)c2c(c1F)COP(=O)(OC[C@H]1O[C@@H](n3cc(I)c(=O)[nH]c3=O)C[C@@H]1F)O2 (stereo partly drawn) [24-fast, 5-Iodo-5′-O-[cyclo-3,5-Di-(tert-butyl)-6-fluoroSaligenyl]-3′-fluoro-2′,3′-dideoxyuridine Monophosphate]					0.000292 min⁻¹	
CC(C)(C)c1cc(C(C)(C)C)c2c(c1F)COP(=O)(OC[C@H]1O[C@@H](n3cc(I)c(=O)[nH]c3=O)C[C@@H]1O)O2 (stereo partly drawn) [8-fast, 5-Iodo-5′-O-[cyclo-3,5-di-(tert-butyl)-6-fluoroSaligenyl]-2′-deoxyuridine Monophosphate]					0.000241 min⁻¹	
CC(C)(C)c1cc(C(C)(C)C)c2c(c1F)COP(=O)(OC[C@H]1O[C@@H](n3cc([125I])c(=O)[nH]c3=O)C[C@@H]1F)O2 (stereo partly drawn) [24b, 5-[^125I]-Iodo-5′-O-[cyclo-3,5-Di-(tert-butyl)-6-fluoroSaligenyl]-3′-fluoro-2′,3′-dideoxyuridine]						solubility [2]: low solubility
CC(C)(C)c1cc(C(C)(C)C)c2c(c1F)COP(=O)(O[C@H]1C[C@H](n3cc([125I])c(=O)[nH]c3=O)O[C@@H]1CO)O2 (stereo partly drawn) [14b, 5-[^125I]-Iodo-3′-O-(cyclo-3,5-di-(tert-butyl)-6-fluoroSaligenyl)-2′-deoxyuridine Monophosphate]	2.7 (0.4) cpm/10^3 cells (std dev)	66.7 (8.4) cpm/10^3 cells (std dev)	62.5 (4.3) cpm/10^3 cells (std dev)	4.3 (0.3) cpm/10^3 cells (std dev)		
Cc1cccc2c1OP(=O)(OC[C@H]1O[C@@H](n3cc([125I])c(=O)[nH]c3=O)C[C@@H]1OP1(=O)OCc3cccc(C)c3O1)OC2 (stereo partly drawn) [10b]	13.4 (3.3) cpm/10^3 cells (std dev)	24.5 (5.4) cpm/10^3 cells (std dev)	97.1 (14.6) cpm/10^3 cells (std dev)	6.0 (0.9) cpm/10^3 cells (std dev)		
CC(C)(C)c1cc(C(C)(C)C)c2c(c1F)COP(=O)(OC[C@H]1O[C@@H](n3cc(I)c(=O)[nH]c3=O)C[C@@H]1O)O2 (stereo partly drawn) [8-slow, 5-Iodo-5′-O-[cyclo-3,5-di-(tert-butyl)-6-fluoroSaligenyl]-2′-deoxyuridine Monophosphate]					0.000188 min⁻¹	
CC(C)(C)c1cc(C(C)(C)C)c2c(c1F)COP(=O)(O[C@H]1C[C@H](n3cc(I)c(=O)[nH]c3=O)O[C@@H]1CO)O2 (stereo partly drawn) [14-fast, 5-Iodo-3′-O-[cyclo-3,5-di-(tert-butyl)-6-fluoroSaligenyl]-2′-deoxyuridine Monophosphate]					0.000766 min⁻¹	
CC(C)(C)c1cc(C(C)(C)C)c2c(c1F)COP(=O)(O[C@H]1C[C@H](n3cc(I)c(=O)[nH]c3=O)O[C@@H]1CO)O2 (stereo partly drawn) [14-slow, 5-Iodo-3′-O-[cyclo-3,5-di-(tert-butyl)-6-fluoroSaligenyl]-2′-deoxyuridine Monophosphate]					0.000667 min⁻¹	
CC(C)(C)c1cc(C(C)(C)C)c2c(c1F)COP(=O)(OC[C@H]1O[C@@H](n3cc([125I])c(=O)[nH]c3=O)C[C@@H]1O)O2 (stereo partly drawn) [8b-fast, 5-[^125I]-Iodo-5′-O-[cyclo-3,5-di-(tert-butyl)-6-fluoroSaligenyl]-2′-deoxyuridine Monophosphate]						cell associated activity relative to the corresponding 6b diastereomer [3]: > 110 ×; cell associated activity relative to the corresponding 7b diastereomer [3]: > 20 ×
CC(C)(C)c1cc(C(C)(C)C)c2c(c1F)COP(=O)(OC[C@H]1O[C@@H](n3cc(I)c(=O)[nH]c3=O)C[C@@H]1F)O2 (stereo partly drawn) [compound 24, 5-Iodo-5′-O-[cyclo-3,5-Di-(tert-butyl)-6-fluoroSaligenyl]-3′-fluoro-2′,3′-dideoxyuridine Monophosphate]						solubility [2]: lower water solubility
O=c1[nH]c(=O)n([C@H]2C[C@H](OP3(=O)OCc4ccccc4O3)[C@@H](CO)O2)cc1I (stereo partly drawn) [12-slow, 5-Iodo-3′-O-cycloSaligenyl-2′-deoxyuridine Monophosphate]					0.00164 min⁻¹	
Cc1cccc2c1OP(=O)(OC[C@H]1O[C@@H](n3cc([125I])c(=O)[nH]c3=O)C[C@@H]1O)OC2 (stereo partly drawn) [7b, 5-[^125I]-Iodo-5′-O-cyclo(3-methylSaligenyl)-2′-deoxyuridine Monophosphate]	1.6 (0.5) cpm/10^3 cells (std dev)	25.9 (7.1) cpm/10^3 cells (std dev)	11.7 (1.7) cpm/10^3 cells (std dev)	4.5 (1.0) cpm/10^3 cells (std dev)		
CC(C)(C)c1cc(C(C)(C)C)c2c(c1F)COP(=O)(OC[C@H]1O[C@@H](n3cc(I)c(=O)[nH]c3=O)C[C@@H]1O)O2 (stereo partly drawn) [compound 8, 5-Iodo-5′-O-[cyclo-3,5-di-(tert-butyl)-6-fluoroSaligenyl]-2′-deoxyuridine Monophosphate]						solubility [2]: lower water solubility
Cc1cccc2c1OP(=O)(O[C@H]1C[C@H](n3cc(I)c(=O)[nH]c3=O)O[C@@H]1CO)OC2 (stereo partly drawn) [13-slow, 5 - Iodo-3′-O-cyclo(3-methylSaligenyl)-2′-deoxyuridine Monophosphate]					0.000813 min⁻¹	
CC(C)(C)c1cc(C(C)(C)C)c2c(c1F)COP(=O)(OC[C@H]1O[C@@H](n3cc([125I])c(=O)[nH]c3=O)C[C@@H]1O)O2 (stereo partly drawn) [8b, 5-[^125I]-Iodo-5′-O-[cyclo-3,5-di-(tert-butyl)-6-fluoroSaligenyl]-2′-deoxyuridine Monophosphate]	3.2 (0.01) cpm/10^3 cells (std dev)	92.2 (5.0) cpm/10^3 cells (std dev)	88.3 (5.4) cpm/10^3 cells (std dev)	7.9 (0.4) cpm/10^3 cells (std dev)		retained radioactivity, more than 6b (OVCAR-3 cells; OVCAR-3, 24 h): > 230%; retained radioactivity, more than 7b (OVCAR-3 cells; OVCAR-3, 24 h): ~ 360%
O=c1[nH]c(=O)n([C@H]2C[C@H](OP3(=O)OCc4ccccc4O3)[C@@H](COP3(=O)OCc4ccccc4O3)O2)cc1[125I] (stereo partly drawn) [9b]	37.3 (10.0) cpm/10^3 cells (std dev)	18.1 (3.9) cpm/10^3 cells (std dev)	97.6 (10.0) cpm/10^3 cells (std dev)	6.4 (0.5) cpm/10^3 cells (std dev)		
Cc1cccc2c1OP(=O)(O[C@H]1C[C@H](n3cc(I)c(=O)[nH]c3=O)O[C@@H]1CO)OC2 (stereo partly drawn) [13-fast, 5 - Iodo-3′-O-cyclo(3-methylSaligenyl)-2′-deoxyuridine Monophosphate]					0.000946 min⁻¹	
CC(C)(C)c1cc(C(C)(C)C)c2c(c1F)COP(=O)(O[C@H]1C[C@H](n3cc(I)c(=O)[nH]c3=O)O[C@@H]1CO)O2 (stereo partly drawn) [compound 14, 5-Iodo-3′-O-[cyclo-3,5-di-(tert-butyl)-6-fluoroSaligenyl]-2′-deoxyuridine Monophosphate]						solubility [2]: lower water solubility
Cc1cccc2c1OP(=O)(O[C@H]1C[C@H](n3cc([125I])c(=O)[nH]c3=O)O[C@@H]1CO)OC2 (stereo partly drawn) [13b, 5-[^125I]-Iodo-3′-O-cyclo(3-methylSaligenyl)-2′-deoxyuridine Monophosphate]	1.4 (0.3) cpm/10^3 cells (std dev)	15.7 (2.2) cpm/10^3 cells (std dev)	6.2 (0.6) cpm/10^3 cells (std dev)	2.0 (0.2) cpm/10^3 cells (std dev)		
